High-throughput results deposited in PubChem BioAssay by several laboratories.
A selection: hits, their analogues and other compounds. The true share with any hit is near 12%.
ABCG2 inh – human ABCG2 inhibition, ABCB1 as counter-screen; actives 0.1% (n = 190,000); AID 1325; IgMXP3 cells, JC-1 efflux, flow cytometry; inhibition, % at 6.6 µM; Q9UNQ0;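 active means inhibition above 80%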;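 further: 0% = DMSO and 100% = nicardipine control wells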
Target sequence (Q9UNQ0 whole entry, looked up): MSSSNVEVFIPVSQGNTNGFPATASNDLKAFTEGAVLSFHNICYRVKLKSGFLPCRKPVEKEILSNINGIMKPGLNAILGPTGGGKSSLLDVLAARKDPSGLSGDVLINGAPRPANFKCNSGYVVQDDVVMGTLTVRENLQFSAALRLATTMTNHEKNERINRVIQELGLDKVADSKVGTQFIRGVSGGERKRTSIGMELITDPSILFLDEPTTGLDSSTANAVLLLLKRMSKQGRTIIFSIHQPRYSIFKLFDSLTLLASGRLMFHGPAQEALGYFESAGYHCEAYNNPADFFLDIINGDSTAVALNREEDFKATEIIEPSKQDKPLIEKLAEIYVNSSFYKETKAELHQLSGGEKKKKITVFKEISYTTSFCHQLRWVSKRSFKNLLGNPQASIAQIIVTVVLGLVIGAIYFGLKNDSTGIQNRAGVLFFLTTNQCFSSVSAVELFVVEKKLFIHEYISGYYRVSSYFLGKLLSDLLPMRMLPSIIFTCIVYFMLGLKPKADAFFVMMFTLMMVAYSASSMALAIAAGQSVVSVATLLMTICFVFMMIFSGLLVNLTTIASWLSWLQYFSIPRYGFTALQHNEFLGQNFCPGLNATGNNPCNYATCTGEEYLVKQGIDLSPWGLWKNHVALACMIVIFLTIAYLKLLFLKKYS
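Measure – % inhibition of efflux relative to nicardipine and DMSO · Test system – ABCG2 IgMXP3 and barcoded ABCB1 CCRF-Adr cell mix · Control set – nicardipine as high control, DMSO as low control · Compound – one concentration, 6.6 µM final · Signal – flow cytometry of retained JC-1 fluorescence · Timing – 10 min exposure at 25 °C with rotation, no wash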
RAM inhibit – inhibitors of the yeast RAM network; S. cerevisiae dse1pr::URA3 reporter, 5-FOA growth OD615, 2 d; analog-sensitive cbk1-as2 kinase mutant strain; inhibition, % at 50 µM; actives 1.8% (n = 190,000);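 active means inhibition above a set limit, 3 SD over mean compound inhibition, cut at about 8.4% in these data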;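 further: 0% = DMSO-only wells with no growth and 100% = 10 µM 1-NA-PP1 full growth; inhibition rescues growth on 5-FOA so higher OD means more RAM inhibition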
L major viab – reduces viability of Leishmania major promastigotes | resazurin fluorescence viability | inhibition, % at 10 µM | actives 9% (n = 200,000) | AID 1063; in the data active means inhibition above about 50%;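 further: promastigotes grown with compound for 44 hours at 28 °C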
ABCB1 inh – blocks JC-1 efflux by human ABCB1 transporter | P08183 | CCRF-Adr cells, flow cytometry | inhibition, % at 6.6 µM | actives 0.067% (n = 190,000); in the data active means inhibition above about 40%;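 further: 0% = vehicle and 100% = reference inhibitor; higher value means more JC-1 retained so stronger ABCB1 efflux block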
WT yeast gro inh – growth inhibition of WT yeast, mitochondrial fusion screen. inhibition, % at 10 µM. actives 2.1% (n = 190,000). AID 1362. mitochondrial fusion phenotypic screen, WT strain; in the data active means inhibition above about 58%; tested in S. cerevisiae
The depositor's hits bear a star; / = no result given.

SMILES | ABCG2 inh | RAM inhibit | L major viab | ABCB1 inh | WT yeast gro inh
COCCNc1c(-c2ccc(OC)cc2)nc2ccc(Cl)cn12 | 6 | 0 | 76* | 1 | 4
COc1ccc(/C=C/c2nc(-c3ccccc3O)n(-c3ccccc3)n2)cc1 | 2 | 1 | -4 | 0 | 7
Cc1ccc2[nH]c(O)c(N=NC(=O)CCc3ccccc3)c2c1Br | 8 | 6 | 6 | 1 | 8
COc1ccc(C(=O)/C=C/C(=O)N(CC(=O)NC2CCCCC2)Cc2ccccc2OC)c(O)c1 | 1 | 6 | 49 | 1 | 2
O=C(Nc1nc2ccccc2n1Cc1ccccc1)c1ccc(COc2ccccc2[N+](=O)[O-])o1 | -1 | 4 | -3 | 0 | -9
CC(/C=C/c1ccccc1)=N\Nc1nc(-c2ccccc2)cs1 | 0 | 5 | 69* | 0 | 24
O=C(c1cc(COc2ccc(F)cc2Cl)on1)N1CCc2ccccc2C1 | 5 | 10* | -7 | 1 | 5
COc1cccc(CC2(CO)CCCN(Cc3cn[nH]c3-c3cc(C)ccc3C)C2)c1 (centres undefined) | 2 | 0 | 18 | 1 | 1
Cc1nn(Cc2ccc(Cl)c(Cl)c2)c(C)c1NC(=O)c1cc(-c2ccc3c(c2)OCO3)on1 | 12 | 1 | 77* | 1 | 43
Cc1occc1-c1nnc(SCC(=O)N2CCCc3ccccc32)n1Cc1ccco1 | 3 | 3 | 74* | 2 | -2
Cc1cccc(NC(=O)Cn2cnc3c(oc4ccccc43)c2=O)c1C | 0 | 2 | -10 | 0 | -1
CCN(CC)C(=O)c1ccc(N)cc1 | 0 | 1 | -9 | 0 | 4
CC(C)CNC(=O)CSc1nnc(-c2ccc(Cl)cc2)n1N | -1 | -1 | 6 | 0 | -1
O=C1/C(=C/c2ccccc2)Oc2cc(OC(=O)N3CCOCC3)ccc21 | 1 | 2 | 74* | 0 | -4
C=C(C)c1cccc(C(C)(C)NC(=O)Nc2cc(C)ccc2OC)c1 | 4 | 7 | 52* | 1 | -3
O=C(C1CCN(Cc2cccs2)CC1)N1CCN(Cc2ccc3c(c2)OCO3)CC1 | -1 | 1 | 10 | 0 | -10
CC1CCN(c2nc3ccccc3nc2C(C#N)C(=O)OC2CCCCC2)CC1 (centres undefined) | 7 | 4 | 37 | 1 | /
CC1CCN(CCCCOc2ccccc2Br)CC1 | 11 | 0 | 100* | 1 | 20
CCn1cc(C2C3=C(CC(C)(C)CC3=O)N(c3ccccc3)C3=C2C(=O)CC(C)(C)C3)c(C)n1 | -2 | 4 | -3 | 4 | 4
c1ccc(-c2nc(CSc3nnc(-c4cccs4)o3)cs2)cc1 | 1 | 9.9* | -8 | 0 | 19
COc1ccc(NC(=S)NC(NC(=O)/C=C/c2ccccc2)C(Cl)(Cl)Cl)cc1 (centres undefined) | 1 | 7 | -1 | 0 | -4
OCCNCCCCOc1ccc(F)cc1 | 2 | 2 | 63* | 0 | -6
CNC(=S)N1CCN(C(c2ccccc2)c2ccccc2)CC1 | 0 | 1 | 2 | 0 | 70*
COCCN(C(=O)CNC(=O)c1cccs1)C(C(=O)NC(C)(C)C)c1ccccc1 (centres undefined) | 0 | 2 | -4 | 0 | -10
COCCNC(=S)N1CCC(C(=O)c2ccc3c(c2)OCCO3)CC1 | 10 | 0 | 0 | 0 | 0
SMILES | ABCG2 inh | RAM inhibit | L major viab | ABCB1 inh | WT yeast gro inh
CCOc1cc(/C=N/NC(=O)C(C)Sc2ccccc2)ccc1O (centres undefined) | 3 | -1 | -4 | 0 | 14
Cc1cccc(NC(=O)[C@H](Cc2ccccc2)NC(=O)OCc2ccccc2)c1 | 15 | 7 | 71* | 1 | 20
Cc1ccc(S(=O)(=O)/N=C2/C=C(Sc3ncn[nH]3)C(=O)c3ccccc32)cc1 | -3 | 3 | 100* | 0 | 45
O=C1CSC(c2ccccc2F)N1c1ccccc1 (centres undefined) | 0 | 0 | -2 | -1 | 3
CC(C)SC1=NC(C)(C)C=C(/C=C/c2c(Cl)cccc2Cl)N1 | 8 | 0 | 100* | 1 | 66*
CCOC(=O)Cc1cnc(NC(=O)Cn2nnc(-c3ccc(OCC)cc3)n2)s1 | -3 | 3 | -8 | 0 | -9
O=Cc1c(C(=O)O)n(CC(=O)O)c2ccccc12 | 0 | 0 | -7 | 0 | 5
Cc1ccc(C(=O)c2cc3ccccc3o2)cc1 | 1 | 1 | -2 | 0 | 5
COc1ccc(/C=C/C(=O)OCC(=O)Nc2c(C)cccc2C)cc1 | 5 | 3 | -5 | 1 | -1
CCC1(C)Cc2ccccc2-c2[nH][nH]c(=O)c21 (centres undefined) | 0 | 0 | 1 | 0 | -2
Cc1[nH]nc2c1C(C1CC=CCC1)C(C#N)=C(N)O2 (centres undefined) | 0 | 3 | 100* | 0 | 9
COC(=O)c1ccc(=O)n(Cc2ccc3c(c2)OCO3)c1 | 2 | 2 | -1 | 0 | -1
CCc1ccc(C2CC(=O)N3CN(c4ccccc4)CSC3=C2C#N)cc1 (centres undefined) | -1 | 5 | 7 | 0 | 3
CSc1c(C#N)sc(=S)n1-c1ccc(C)cc1 | 5 | 2 | 27 | 1 | 28
c1ccc(OCCCCN2CCOCC2)cc1 | -2 | 1 | 79* | 0 | -5
N#Cc1c(Nc2cccc(F)c2)sc2c(O)cc(=O)[nH]c12 | -2 | 4 | 2 | -1 | 1
CC1CCCN(CCCOc2ccc(Cl)cc2Br)C1 (centres undefined) | -4 | 2 | 98* | 3 | 30
CC(=O)NC(c1cccc([N+](=O)[O-])c1)c1c(OC(C)=O)ccc2ccccc12 (centres undefined) | 0 | 1 | 71* | 0 | 1
COc1cccc(C(=O)N/N=C/c2cn[nH]c2-c2ccc(OC)cc2OC)c1 | 0 | 1 | -6 | 0 | -41
O=C(NC(=S)NNS(=O)(=O)c1ccc(Cl)cc1)c1cccnc1 | -1 | 1 | -5 | 0 | -5
Clc1ccccc1/C=C/C=N/Nc1nc(N2CCOCC2)nc(N2CCOCC2)n1 | 0 | 0 | 13 | 1 | 20
CCC(C)(C)n1nnnc1C(c1cccnc1)N1CCCC(C)C1 (centres undefined) | 6 | 1 | 87* | 1 | 3
CCOc1ccc(N2C(=O)c3ccc(C(=O)OCc4c(C)noc4C)cc3C2=O)cc1 | 5 | 3 | -9 | 1 | 12
CCCN(CCC)c1nc(C#N)nc(N(CCC)CCC)n1 | 11 | -1 | 7 | 1 | 33
COC(=O)c1c(NC(=O)Cc2cccs2)sc2c1CCC(C)C2 (centres undefined) | 2 | 3 | 1 | 0 | 25
Cc1cccc(N2CCN(c3ccc(N4C(=O)CCCC4=O)cc3[N+](=O)[O-])CC2)c1C | 17 | 4 | 58* | 3 | 8
CCN(CC(=O)Nc1c(F)cccc1F)C(=O)COc1ccc2c(C)cc(=O)oc2c1 | 10 | 7 | 3 | 0 | -15
c1ccc(Cc2noc(CN3CCN(C4CCc5ccccc5C4)CC3)n2)cc1 (centres undefined) | -2 | 1 | 87* | 0 | -3
